Experimental data from different studies.
Protocols differ between the studies behind these lines.
SIGMAR1: Sigma non-opioid intracellular receptor 1 (SIGMAR1, Homo sapiens, UniProt Q99720)
SLC18A3: Vesicular acetylcholine transporter (SLC18A3, Homo sapiens, UniProt Q16572)
BMX: Cytoplasmic tyrosine-protein kinase BMX (BMX, Homo sapiens, UniProt P51813)
OPRK1: Kappa-type opioid receptor (OPRK1, Homo sapiens, UniProt P41145)
HTR2A: 5-hydroxytryptamine receptor 2A (HTR2A, Homo sapiens, UniProt P28223)

Structure (SMILES)	target	assay	setting	Ki [nM]
O=C(CN1CCC(CN2Cc3ccccc3C2=O)CC1)c1ccc(F)cc1	SIGMAR1	ligand displacement, radioligand		1740
CCCN1CCC[C@@H]2Cc3n[nH]cc3C[C@H]21	SLC18A3	ligand displacement, radioligand		> 1000
Cn1cc(-c2cccc(N3CCc4c(sc5c4CC(C)(C)C5)C3=O)c2CO)cc(Nc2ccncn2)c1=O	BMX	enzyme activity, inhibitor, FRET		> 3330
O=C(c1ccc(F)cc1)C1CCN(C2Cc3c(cccc3OCCF)CC2O)CC1 (single isomer, unassigned; (-))	SLC18A3	ligand displacement, radioligand		6.98
CCCC[C@@H](NC(=O)[C@@H](N)Cc1c(C)cc(O)cc1C)C(=O)NCC(=O)N[C@@H](Cc1ccc(F)cc1)C(=O)N(C)CCC[C@@]1(c2ccc(F)cc2)OCc2cc(C#N)ccc21	OPRK1	cell-free assay		3
Cc1cc(O)cc(C)c1C[C@H](N)C(=O)N1CCc2ccc(Cc3cccc(N)c3)cc2C1	OPRK1	ligand displacement, radioligand	cell membranes	28
COc1cc2c(cc1OC)CN(CCc1ccc(NC(=O)c3cccc4c(=O)c5cccc(OC)c5[nH]c34)cc1)CC2	SIGMAR1	ligand displacement, radioligand		> 10000
N[C@@H](C[C@]1(C(=O)O)C[C@H]2OC[C@@H](O)[C@@H](O)[C@H]2O1)C(=O)O	Glutamate receptor ionotropic, kainate 2 (Grik2, Rattus norvegicus, UniProt P42260, Y443F)	ligand displacement, radioligand		895
CN(C)CCCC1(c2ccc(F)cc2)OCc2cc(C#N)ccc21 (stereo not shown)	SIGMAR1	ligand displacement, radioligand		182
Fc1ccc2c(C3CCCNC3)noc2c1 (racemic)	HTR2A	ligand displacement, radioligand	cell membranes	284
OCCOCCN1CCN(C(c2ccccc2)c2ccc(Cl)cc2)CC1 (stereo not shown)	SIGMAR1	ligand displacement, radioligand		437
[C-]#[O+]	cooS2 (Carboxydothermus hydrogenoformans, UniProt Q9F8A8)	enzyme activity, inhibitor		5400
CN(CCCN1c2ccccc2CCc2ccccc21)CC(=O)c1ccc(Cl)cc1	SIGMAR1	ligand displacement, radioligand		7090
Cn1cc(-c2cc(F)cc(N3CCn4c(cc5c4CCCC5)C3=O)c2CO)cc(Nc2ccc(N3CCN(C4COC4)CC3)cn2)c1=O	BMX	enzyme activity, inhibitor, FRET		83.2
CCOC(=O)C(CC)(CCCSC)NC(=O)c1ccc(C2CC2)c(Cc2ccc(F)cc2)n1 (stereo not shown)	Cannabinoid receptor 1 (CNR1, Homo sapiens, UniProt P21554)	ligand displacement, radioligand	cell membranes	8.5
Cc1cccc(Cc2ccc3c(c2)CN(C(=O)[C@@H](N)Cc2c(C)cc(O)cc2C)CC3)c1	OPRK1	ligand displacement, radioligand	cell membranes	2.7
Cc1nc2n(c(=O)c1CCN(C)CCc1c[nH]c3ccccc13)CCCC2	HTR2A	ligand displacement, radioligand	cell membranes	237
CN1CCN(CCc2ccc(Cl)c(Cl)c2)CC1	SIGMAR1	ligand displacement, radioligand		9.48
CNC(=O)[C@H]1[Se][C@@H](n2cnc3c(NCc4cccc(Cl)c4)nc(Cl)nc32)[C@H](O)[C@@H]1O	Adenosine receptor A2a (ADORA2A, Homo sapiens, UniProt P29274)	ligand displacement, radioligand	cell membranes	~200
